In the library only some 2.6% were active in any assay of this set; here they are far more common.
SENP6 inh: SENP6 protease inhibitors, primary screen, biochemical, luminescence, uHTS; Sentrin-specific protease 6 (Homo sapiens), Q9GZR1; Recombinant SENP6 catalytic domain, aminoluciferin luminescence; inhibition, % at 10 µM; 1.8% of 330,000 active;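 active = inhibition above about 50% at the single tested dose, limit read from the data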;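 note: plate controls were DMSO wells with enzyme for no effect and DMSO wells lacking enzyme for full effect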
Target sequence (Q9GZR1 628-1112 limits assumed): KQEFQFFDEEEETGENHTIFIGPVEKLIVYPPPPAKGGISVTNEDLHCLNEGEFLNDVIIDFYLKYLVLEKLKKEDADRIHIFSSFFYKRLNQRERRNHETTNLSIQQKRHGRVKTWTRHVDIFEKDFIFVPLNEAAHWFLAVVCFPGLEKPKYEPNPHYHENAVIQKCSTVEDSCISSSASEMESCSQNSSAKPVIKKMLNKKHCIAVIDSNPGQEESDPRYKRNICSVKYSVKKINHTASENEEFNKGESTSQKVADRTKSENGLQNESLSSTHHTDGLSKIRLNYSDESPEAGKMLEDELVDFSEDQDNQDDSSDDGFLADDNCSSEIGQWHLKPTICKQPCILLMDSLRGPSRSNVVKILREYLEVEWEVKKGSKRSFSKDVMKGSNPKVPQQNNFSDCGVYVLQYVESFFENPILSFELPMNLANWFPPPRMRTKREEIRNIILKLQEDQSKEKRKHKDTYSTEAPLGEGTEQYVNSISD
SENP7 block: SENP7 protease inhibitors, primary screen, biochemical, luminescence, uHTS; Sentrin-specific protease 7 (Homo sapiens), Q9BQF6; recombinant SENP7, Z-RLRGG-aminoluciferin luminescence, 40 min; inhibition, % at 5 µM; 1.5% of 330,000 active; AID 434973, 2010;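 active = inhibition above about 50% at the single test dose, limit read from the data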;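 note: plate controls were DMSO with enzyme for no effect and no enzyme buffer wells for full effect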
Platelet DG rel: inhibitors of platelet dense granule secretion, primary screen, cell-based, MLPCN, human platelets; 0.22% of 300,000 active; human platelet-rich plasma, SFLLRN dense granule ATP release, luminescence; inhibition, %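 (compounds screened at 7.5 µM in platelet-rich plasma)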;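 active = mean replicate score, as percent of positive control, at or above 50; inconclusive = mean below 50 but at least one replicate at or above 50; inactive = mean and every replicate below 50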
SENP8 block-1: human SENP8 protease inhibitors, primary screen, biochemical, fluorescence, Nedd8 protein substrate, uHTS. Sentrin-specific protease 8 (Homo sapiens), Q96LD8. recombinant SENP8. inhibition, % at 20 µM. 0.64% of 360,000 active; in the data active = inhibition mostly above about 40%, no sharp cut-off; inactive = mostly below about 27%
SENP1 inh: human SENP1 catalytic domain inhibitors, primary screen, biochemical, FRET, uHTS; recombinant SENP1 catalytic domain, CyPet-SUMO1-YPet FRET cleavage; Sentrin-specific protease 1 (Homo sapiens), Q9P0U3; 0.21% of 360,000 active; inhibition, % at 10 µM;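 active = inhibition at least 30% at 10 µM, raw YFP signal under a set limit, fluorescence ratio 0.5 to 1.5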;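 note: 0% = enzyme with DMSO and 100% = no enzyme wells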
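Controls: no-enzyme wells low, DMSO-plus-enzyme wells high control. Test system: human recombinant His6-tagged SENP1 catalytic domain enzyme. Reagent: SFCypet-SUMO1-SFYpet FRET protein substrate, 25 nM final. Doses: one dose per compound, 10 µM, 0.5% DMSO. Detection: FRET, CFP and YFP emission. Timing: 50 min reaction at room temperature.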
SENP8 block-2: SENP8 protease inhibitors, primary screen, biochemical, luminescence. 1.2% of 330,000 active. inhibition, % at 10 µM. Sentrin-specific protease 8 (Homo sapiens), Q96LD8. AID 2540, 2010. purified SENP8, Z-RLRGG-aminoluciferin cleavage; in the data active = inhibition above about 50%
SENP8 confirm: SENP8 protease inhibitors, retest, confirmation, biochemical, luminescence, single concentration; Recombinant SENP8, Z-RLRGG-aminoluciferin luminescence, 60 min; shares compounds with SENP7 block; inhibition, % at 12.5 µM; 40% of 6,200 active; AID 488912, 2010;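 active = mean inhibition across replicates above about 50%, limit read from the data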
SENP6 conf: SENP6 protease inhibitors, confirmation, biochemical, luminescence, single concentration; shares compounds with SENP7 block; recombinant SENP6, Z-RLRGG-aminoluciferin luminescence; inhibition, % at 12.5 µM; 58% of 6,200 active; AID 488915, 2010
SENP7 conf: SENP7 protease inhibitors, retest, confirmation, biochemical, luminescence, single concentration; shares compounds with SENP7 block; recombinant SENP7, Z-RLRGG-aminoluciferin luminescence, 40 min; inhibition, % at 12.5 µM; 69% of 6,200 active; AID 488917, 2010
Casp3 SENP sel: caspase-3 protease inhibitors, confirmation, selectivity assay for SENP inhibitor project, biochemical, single concentration; AID 488918, 2010; 60% of 6,200 active; shares compounds with SENP7 block; inhibition, % at 12.5 µM; purified caspase-3, Z-DEVD-aminoluciferin luminescence, 60 min;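 active = mean inhibition above about 50%, limit read from the data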;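 note: plate controls were enzyme with DMSO for no effect and wells without caspase-3 for full effect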
SENP luc ctr: luminescence interference (SENP counter-screen); AID 488919; inhibition, % at 12.5 µM; Pre-incubated SENP8/Z-RLRGG-aminoluciferin, luciferase luminescence interference; 39% of 6,200 active; shares compounds with SENP7 block;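 active = mean inhibition above about 50% when retested at one dose, limit read from the data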;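 note: plate controls were DMSO wells with completed reaction for no effect and substrate without enzyme for full effect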
* hit, by the source's call; i = inactive; ? = inconclusive; / = not tested or not shown.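 Rule for the calls, unless noted: active = mean inhibition above about 50% in the one-dose retest (limit read from the data); inactive = the rest.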

SMILES	SENP6 inh	SENP7 block	Platelet DG rel	SENP8 block-1	SENP1 inh	SENP8 block-2	SENP8 confirm	SENP6 conf	SENP7 conf	Casp3 SENP sel	SENP luc ctr
Cc1cccc(C(=O)Nc2sc(-c3ccccc3)cc2C(=O)O)c1	85*	0	0	-432	-10	65*	78*	75*	72*	16	84*
O=C(NCCc1ccc(Cl)cc1)C1CCN(C(=O)c2ccc(F)cc2)CC1	-24	-7	12	11	-3	1	/	/	/	/	/
COCCCNC(=O)CN(c1ccc(F)cc1)S(=O)(=O)c1ccc2c(c1)OCCO2	-2	2	6	2	1	5	/	/	/	/	/
COc1ccc(NS(=O)(=O)c2ccc(C)c(C(=O)NCCCn3ccnc3)c2)cc1	/	/	/	6	2	/	/	/	/	/	/
Nc1nc(Nc2cccc(F)c2)nc2ccccc12	96*	90*	33	-319	1	88*	96*	96*	102*	91*	96*
CCOC(=O)C1=NN(c2ccccc2)C(=O)/C1=C\c1ccc(N(C)C)cc1	-7	-3	-1	5	1	-10	/	/	/	/	/
Oc1ccc2ccccc2c1N=Nc1ccccc1F	16	7	-1	2	3	-6	/	/	/	/	/
COc1cc2cc(NC(C)=O)cc(NCc3ccccc3)c2cc1OC	75*	47	-4	-313	-2	70*	10	31	13	6	-7
ClC1(CNc2ccccc2)CCN(Cc2ccccc2)CC1	2	13	2	6	0	5	/	/	/	/	/
COc1ccc(-c2nc(-c3ccc(Br)o3)no2)cc1	49	70*	22	4	-3	25	6	12	11	27	9
O=C(CC1(O)C(=O)Nc2ccc(Br)cc21)c1ccccc1 (centres undefined)	/	/	/	-18	2	/	/	/	/	/	/
Oc1ccc(Cl)cc1C1=NNC(c2cccs2)C1 (centres undefined)	3	-4	8	-91	4	-4	/	/	/	/	/
O=C(Nc1ccc(N2CCCCC2)cc1)c1cncc(Br)c1	-36	52*	18	22	4	30	48	38	62*	68*	8
CC(C)(C)c1ccc(S(=O)(=O)NCC(=O)N2CCN(Cc3ccccc3)CC2)cc1	13	-2	3	2	0	-1	/	/	/	/	/
Cn1cccc1C(=O)C(=O)Nc1ccccc1	92*	94*	21	24	3	80*	89*	90*	100*	95*	88*
COc1ccc(C(C(=O)NCCC(C)C)N(CCO)C(=O)c2snc(C(N)=O)c2N)cc1 (centres undefined)	3	3	-3	-325	-5	-10	/	/	/	/	/
C=C(C)[C@@H]1CC=C(CN2CCC(N3CCC(C(=O)N4CCCC4)CC3)CC2)CC1	-20	2	11	8	-11	3	/	/	/	/	/
Cc1cc(Br)cc(C=Nc2ccc(N3CCOCC3)cc2)c1O	29	73*	1	37	87	-6	12	12	-1	29	3
COC(=O)c1sc(NC(=O)c2cc3c(s2)CCCC3)nc1C	23	80*	-2	-221	-3	35	34	34	90*	52*	40
COc1ccc2cc3cc(C(=O)NCCCN4CCC(C)CC4)oc3nc2c1	9	-13	-9	-346	0	0	/	/	/	/	/
CCc1ccc(OC(=O)/C=C/c2ccco2)cc1	89*	81*	3	4	0	69*	7	77*	94*	50*	18
O=C(Nc1cccc([N+](=O)[O-])c1)NN1CCCCCC1	/	/	/	8	0	/	/	/	/	/	/
COc1cc2sc3cc(NCc4ccc(C)o4)ccc3c(=O)c2cc1OC	-23	87*	/	i	-52	81*	-9	56*	88*	80*	62*
C=CCC(C(=O)OC)(C(=O)OC)c1ccc(C(F)(F)F)cc1[N+](=O)[O-]	1	7	17	13	1	-1	/	/	/	/	/
CC(=O)c1cccc(NC(=S)Nc2cccc3ccccc23)c1	84*	19	16	-396	-5	62*	1	7	5	10	13
SMILES	SENP6 inh	SENP7 block	Platelet DG rel	SENP8 block-1	SENP1 inh	SENP8 block-2	SENP8 confirm	SENP6 conf	SENP7 conf	Casp3 SENP sel	SENP luc ctr
Nc1ccc(-c2nc3ccc(N)cc3o2)cc1	68*	61*	12	-423	-17	47	38	45	82*	79*	62*
O=C(OCC1COc2ccccc2O1)c1c(F)cccc1F (centres undefined)	-2	83*	-1	10	4	-7	2	2	1	0	10
Cc1ccn2c(C(=O)c3ccc(Cl)cc3)cnc2c1	70*	52*	5	-24	-1	31	28	34	70*	62*	48
Cc1cccc(NC(=S)NNC(=O)c2csc(C(C)C)c2)c1	77*	87*	0	20	2	50	9	11	12	8	18
Cc1nc2nc(-c3ccc(F)cc3)cn2nc1C	67*	1	/	-318	-21	71*	47	92*	100*	97*	54*
CCc1nc2c(OCCc3cccc(OC)c3)cccn2c1N(C=O)Cc1ccc(OC)cc1	/	/	/	11	-14	/	/	/	/	/	/
N#CC1=C2SCN(Cc3ccccc3)CN2C(=O)CC1c1ccccc1F (centres undefined)	4	2	-6	-48	-104	13	/	/	/	/	/
Cc1nnc(NC(=O)CSc2nccn2Cc2ccc(F)cc2)s1	2	-11	7	6	1	-4	/	/	/	/	/

Screening data as filed in PubChem BioAssay.
